Ki data for ten compounds are collected here from ChEMBL document CHEMBL1143271, “Synthesis and CB1 cannabinoid receptor affinity of 4-alkoxycarbonyl-1,5-diaryl-1,2,3-triazoles” (Bioorg Med Chem Lett, 2009).

The target of the test is Cannabinoid receptor 1 (Rattus norvegicus, UniProt P20272). Description: Displacement of [3H]SR141716 from CB1 receptor in rat cerebellum homogenate. Format: tissue-based. The procedure, abridged: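 Competition binding against [3H]SR141716 in rat cerebellum homogenates. Each concentration was run in triplicate, and each experiment was repeated three times. Data were fitted by non-linear regression, and values are mean ± SEM of three experiments.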

Broadly, the Ki is the equilibrium dissociation constant of an inhibitor or competing ligand from its target. Lower therefore signals higher affinity.

Cannabinoid receptor 1, sequence (P20272 whole entry): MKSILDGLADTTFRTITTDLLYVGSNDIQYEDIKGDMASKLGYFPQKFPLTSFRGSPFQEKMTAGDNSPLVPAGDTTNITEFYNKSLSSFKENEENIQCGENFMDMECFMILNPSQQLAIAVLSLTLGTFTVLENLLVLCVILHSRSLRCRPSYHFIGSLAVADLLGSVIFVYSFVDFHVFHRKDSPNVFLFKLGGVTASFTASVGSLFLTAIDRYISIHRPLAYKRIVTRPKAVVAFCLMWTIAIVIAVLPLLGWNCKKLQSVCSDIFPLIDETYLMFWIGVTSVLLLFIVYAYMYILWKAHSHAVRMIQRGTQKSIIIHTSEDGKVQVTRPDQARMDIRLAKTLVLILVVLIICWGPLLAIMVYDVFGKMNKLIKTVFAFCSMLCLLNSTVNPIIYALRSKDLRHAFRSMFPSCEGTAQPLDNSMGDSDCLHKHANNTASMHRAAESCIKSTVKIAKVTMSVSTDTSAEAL

As to `O=C(NN1CCCCC1)c1nnn(-c2ccc(Cl)cc2Cl)c1-c1ccc(Cl)cc1`, the affinity, expressed as Ki, was 590 nM.

Regarding `O=C(Oc1ccccc1)c1nnn(-c2ccc(Cl)cc2Cl)c1-c1ccc(Cl)cc1`, the Ki worked out at 11 nM.

For the compound `O=C(OCc1ccccc1)c1nnn(-c2ccc(Cl)cc2Cl)c1-c1ccc(Cl)cc1`, the Ki was 97 nM.

`COC(=O)c1nnn(-c2ccc(Cl)cc2)c1-c1ccc(Cl)cc1`: the inhibition constant Ki was found to be 4400 nM.

As for `CCCOC(=O)c1nnn(-c2ccc(Cl)cc2Cl)c1-c1ccc(Cl)cc1`, affinity was put at a Ki of 4.6 nM.

`Clc1ccc(-c2cnnn2-c2ccc(Cl)cc2)cc1` registered a Ki of 6900 nM.

In the case of `Clc1ccc(-c2cnnn2-c2ccc(Cl)cc2Cl)cc1`, the affinity, expressed as Ki, was 1420 nM.

As to `O=C(OC1CCCCC1)c1nnn(-c2ccc(Cl)cc2Cl)c1-c1ccc(Cl)cc1`, the affinity corresponds to a Ki of 240 nM.

`CCOC(=O)c1nnn(-c2ccc(Cl)cc2Cl)c1-c1ccc(Cl)cc1` displayed an inhibition constant Ki of 180 nM.

`COC(=O)c1nnn(-c2ccc(Cl)cc2Cl)c1-c1ccc(Cl)cc1` registered a Ki of 66 nM.
